Screening data from PubChem.
A selection: hits, their analogues and other compounds. The true share with any hit is near 2.6%.
RAD54 inh = blocks human RAD54 Holliday junction branch migration; Q92698; FAM/BHQ fluorescence; inhibition, % at 10.4 µM; hit rate 0.14% among 360,000; AID 602329;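 active means mean normalized replicate activity at least 40 and at least half of replicates scoring 40 or more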;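 further: inhibitors cause a drop in the FAM fluorescence signal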
MLL AF4-AF9 inh = inhibitors of human MLL-AF4/AF9 interaction; AlphaScreen, biotin-AF4 peptide binding to FLAG-AF9; inhibition, % at 10 µM; P42568; hit rate 0.47% among 350,000;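 active means every replicate reaching a set inhibition limit, whatever the replicate mean, cut at about 25% in these data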
RAD52 inh = RAD52 (human) annealing inhibition. recombinant RAD52 DNA annealing, FRET fluorescence. inhibition, % at 18.7 µM. hit rate 0.46% among 360,000. AID 651710;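 active means every replicate showing at least 50% inhibition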
INS-1E GSIS act = GLuc luminescence reporter in INS-1E cells, primary screen for activators of glucose-dependent secretion of insulin; INS-1E GLuc reporter insulin secretion, 2-3 h; activation, % at 16.6 µM; hit rate 0.61% among 370,000; AID 743287;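 active means lowest replicate activation of at least 40%, so every replicate reaches that level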
Ecoli rRNA inh = selective bacterial rRNA inhibition in E. coli; E. coli WT GFP vs humanized-ribosome RFP mutants, fluorescence, 24 h; stronger effect = lower value; DMSO median 0, no signal -100; GFP signal change (wild-type ribosome), % (test concentration not listed); hit rate 1.6% among 350,000;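 active means significant combined selectivity score with lowered wild-type GFP, culture density cut under 30%, mutant RFP and density less affected; inactive means any of these conditions unmet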
E-selectin induc = E-selectin induction on HUVECs; P16581; HUVEC E-selectin immunofluorescence imaging; normalized: neutral wells 0, TNF-alpha wells 100; activation, % at 7.58 µM; hit rate 0.37% among 260,000; AID 686992;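 active means mean E-selectin-positive cell signal at least 10% of the positive control, reached in at least 60% of replicates, without over 20% cell loss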
Target sequence (P16581 whole entry, looked up): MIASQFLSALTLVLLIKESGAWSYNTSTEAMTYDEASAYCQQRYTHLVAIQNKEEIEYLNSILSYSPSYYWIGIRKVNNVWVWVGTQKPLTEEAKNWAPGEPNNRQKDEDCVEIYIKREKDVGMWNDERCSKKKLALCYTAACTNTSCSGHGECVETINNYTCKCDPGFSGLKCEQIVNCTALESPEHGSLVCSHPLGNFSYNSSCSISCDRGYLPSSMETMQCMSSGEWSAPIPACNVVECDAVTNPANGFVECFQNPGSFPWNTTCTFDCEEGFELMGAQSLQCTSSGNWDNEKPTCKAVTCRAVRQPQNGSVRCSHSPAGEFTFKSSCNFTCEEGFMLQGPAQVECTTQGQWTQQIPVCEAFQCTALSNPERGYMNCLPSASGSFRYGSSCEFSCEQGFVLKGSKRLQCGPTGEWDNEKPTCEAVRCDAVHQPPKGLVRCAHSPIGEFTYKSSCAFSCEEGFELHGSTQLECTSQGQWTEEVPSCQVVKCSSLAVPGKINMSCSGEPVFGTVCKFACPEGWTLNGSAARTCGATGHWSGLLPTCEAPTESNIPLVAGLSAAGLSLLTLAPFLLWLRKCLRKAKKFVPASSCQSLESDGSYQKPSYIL
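Assay system: HUVEC, human umbilical vein endothelial cells / Amount: 3,000 HUVEC/well / Controls: TNF-alpha positive control, DMSO neutral control / Compound dosing: single concentration / Medium: EGM-2 over gelatin coat / Evaluation: percent E-selectin-positive cells / Signal: immunofluorescence imaging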
Numbers stand for hits; . = inactive; / = not tested or not shown; ! = not active in a repeat.

SMILES | RAD54 inh | MLL AF4-AF9 inh | RAD52 inh | INS-1E GSIS act | Ecoli rRNA inh | E-selectin induc
Cn1c(N)c(C(=O)COC(=O)c2cccc(S(=O)(=O)NCc3ccccc3)c2)c(=O)n(C)c1=O | . | . | . | . | . | .
C[C@H]1CN([C@@H](C)CO)C(=O)c2c(c3ccccc3n2C)-c2ccccc2CO[C@H]1CN(C)S(=O)(=O)c1cn(C)cn1 | . | . | . | . | . | .
Cc1nc(CNS(=O)(=O)c2cccc(F)c2)cs1 | . | / | / | . | / | /
CCN(CC(=O)NC(C)(C)C)Cc1nc2c(Br)cc(Br)cc2c(=O)[nH]1 | / | . | . | . | -29.0 | /
COc1ccc2c(c1)c(C(=O)OCCN(C)C)c(C)n2C | 59 | / | / | / | / | /
O=C(C(=O)N(C1CCCCC1)C1CCCCC1)c1ccccc1 | / | . | . | 72.8 | . | .
Cc1cc(OCC(=O)N(C)Cc2ccccc2)ccc1Cl | . | . | . | . | -29.9 | .
COc1ccc(CN(C)C[C@@H]2OCCCC[C@H](C)Oc3ccc(NC(=O)Nc4ccc(C(F)(F)F)cc4)cc3C(=O)N([C@H](C)CO)C[C@@H]2C)cc1 | . | . | 52.8 | . | . | /
O=C(c1ccccc1)c1ccc2nc(-c3ccc(NC(=O)c4ccccc4F)cc3)[nH]c2c1 | . | / | / | 196.9 | / | /
COc1ccc(OCC(=O)OCC(=O)Nc2ccc3[nH]c(=O)[nH]c3c2)cc1 | . | . | . | . | . | /
COc1ccccc1CCn1cnc(-c2ccc(OC)c(OC)c2)c1C(C)C | / | . | . | . | . | .
C[C@@H]1CN([C@H](C)CO)C(=O)c2cc(NC(=O)Cc3ccccc3)ccc2O[C@H]1CN(C)S(=O)(=O)c1ccc(F)cc1 | . | . | . | . | . | .
Cc1cc(-c2ccc(Cl)cc2)n2nc(C)cc2n1 | . | . | . | 80 | . | .
CC(C)NC(=O)N(C)C[C@@H]1OCCCC[C@@H](C)Oc2ccc(NC(=O)C3CCCCC3)cc2C(=O)N([C@@H](C)CO)C[C@H]1C | / | / | / | . | . | /
COC(=O)c1ccccc1NC(=O)N1c2ccccc2CC1C (centres undefined) | . | / | . | . | . | /
O=C(NNC(=S)NC1CCCCC1)c1sc2ccccc2c1Cl | / | . | . | . | -19.5 | .
C[C@H](CO)N1C[C@H](C)[C@H](CN(C)C(=O)c2ccncc2)Oc2ncc(C#C[C@@H](C)O)cc2C1=O | / | . | . | . | . | .
Cc1ccc(CSc2nnc([C@@H]3CCCN3C(=O)OC(C)(C)C)o2)cc1 | / | . | . | . | -16 | .
C[C@@H]1CN([C@H](C)CO)C(=O)c2cc(NC(=O)CCCCCC(=O)Nc3ccccc3N)ccc2O[C@H]1CN(C)C(=O)NC1CCCCC1 | / | . | . | . | . | .
O=C(/C=C/c1ccc([N+](=O)[O-])cc1)NC1CC2CCC1C2 (centres undefined) | / | . | . | . | -28 | /
CSC1=NCCN1C(=O)Cc1ccc(-c2ccccc2)cc1 | / | . | . | . | -19 | /
CCCCNC(=O)O[C@@H]1C[C@@H]2CCN3C(=O)CCC[C@H]([C@H]1CC)[C@H]23 | . | 94.2 | . | . | . | .
C[C@H](CO)N1C[C@H](C)[C@H](CN(C)C(=O)Nc2ccc3c(c2)OCO3)Oc2c(NC(=O)Nc3ccc4c(c3)OCO4)cccc2C1=O | . | . | . | . | . | .
COc1ccc([C@H]2C/C=C\C[C@@H](c3cccc(Cl)c3)NC(=O)[C@H](c3ccccc3)CC(=O)N2)c(OC)c1 | / | / | / | . | . | /
N#C/C(=C\c1cccc(Oc2ccccc2)c1)C(=O)N1CCOCC1 | . | . | . | . | -24.7 | .
SMILES | RAD54 inh | MLL AF4-AF9 inh | RAD52 inh | INS-1E GSIS act | Ecoli rRNA inh | E-selectin induc
C[C@@H]1CN([C@H](C)CO)C(=O)c2cc(NC(=O)c3ccncc3)ccc2O[C@H]1CN(C)Cc1ccncc1 | . | . | . | . | . | .
COc1cccc(-c2ccc(C3[C@H]4CNC[C@@H]3N4C(=O)Nc3ccccc3Cl)cc2)c1 (some centres undefined) | / | . | 50.8! | . | . | .
FC(F)(F)c1cccc(CN2[C@@H]3CNC[C@H]2C3c2ccc(-c3ccncc3)cc2)c1 (some centres undefined) | / | . | . | . | . | .
N/C(=N\OC(=O)COc1cc(Cl)c(Cl)cc1Cl)c1ccncc1 | / | . | . | . | . | 74
O=C(CCc1ccc(O)c(O)c1)NNC(=S)NCCc1ccccc1 | / | . | . | . | . | .
C[C@@H]1CCCCO[C@H](CN(C)Cc2ccc(Cl)c(Cl)c2)[C@@H](C)CN([C@H](C)CO)C(=O)c2cc(NS(C)(=O)=O)ccc2O1 | . | . | . | . | . | /
COC(=O)C[C@H]1CC[C@@H]2[C@@H](COc3ccc(NC(=O)Nc4ccccc4C)cc3C(=O)N2C)O1 | . | . | . | . | . | .
COc1ccc(CCN2C(=O)CC(Cc3ccccc3)C2=O)cc1OC (centres undefined) | / | . | . | 70 | . | /
COc1cccc(/C=N/N(C)C2=NS(=O)(=O)c3ccccc32)c1O | . | . | . | . | . | .
Cn1ncc(Br)c1C(=O)NC12CC3CC(CC(C3)C1)C2 | / | . | . | . | -29.9 | .
Cc1nn(-c2ccccc2)c(C)c1/C=N/n1c(-c2ccc(C(C)(C)C)cc2)n[nH]c1=S | . | / | / | / | / | /
C[C@@H]1CN([C@H](C)CO)C(=O)c2cc(C3=CCCCC3)cnc2O[C@@H]1CN(C)C(=O)c1ccncc1 | . | . | . | . | . | .
O=C(COC(=O)c1ccco1)Nc1ccc2[nH]c(=O)[nH]c2c1 | . | . | . | . | . | /
COc1ccccc1/C=C\C(=O)NCC(=O)N/N=C/c1ccc(O)cc1O | . | . | . | . | -29 | .
O=c1[nH]c(C2CCN(S(=O)(=O)c3ccc4c(c3)OCCO4)CC2)nc2c1nnn2Cc1c(F)cccc1Cl | . | . | . | . | . | .
CCOc1ccc(Nc2ccnc3cc(Cl)ccc23)cc1 | . | . | . | . | . | .
